Assay [1] addresses Histone deacetylase 2 (Homo sapiens, UniProt Q92769). As to the kind of experiment: Inhibition of human HDAC2 using RHKKAc peptide as substrate.
For assay [2], the species on record is Homo sapiens. Nature of the assay: Selectivity index, ratio of IC50 for human HDAC3 to IC50 for human HDAC6.
For assay [3], the species on record is Homo sapiens. As to the kind of experiment: Selectivity index, ratio of IC50 for human HDAC8 to IC50 for human HDAC6.
For assay [4], the target named is T1, Polyamine deacetylase HDAC10 (Homo sapiens, UniProt Q969S8).
T1 sequence (Q969S8 whole entry): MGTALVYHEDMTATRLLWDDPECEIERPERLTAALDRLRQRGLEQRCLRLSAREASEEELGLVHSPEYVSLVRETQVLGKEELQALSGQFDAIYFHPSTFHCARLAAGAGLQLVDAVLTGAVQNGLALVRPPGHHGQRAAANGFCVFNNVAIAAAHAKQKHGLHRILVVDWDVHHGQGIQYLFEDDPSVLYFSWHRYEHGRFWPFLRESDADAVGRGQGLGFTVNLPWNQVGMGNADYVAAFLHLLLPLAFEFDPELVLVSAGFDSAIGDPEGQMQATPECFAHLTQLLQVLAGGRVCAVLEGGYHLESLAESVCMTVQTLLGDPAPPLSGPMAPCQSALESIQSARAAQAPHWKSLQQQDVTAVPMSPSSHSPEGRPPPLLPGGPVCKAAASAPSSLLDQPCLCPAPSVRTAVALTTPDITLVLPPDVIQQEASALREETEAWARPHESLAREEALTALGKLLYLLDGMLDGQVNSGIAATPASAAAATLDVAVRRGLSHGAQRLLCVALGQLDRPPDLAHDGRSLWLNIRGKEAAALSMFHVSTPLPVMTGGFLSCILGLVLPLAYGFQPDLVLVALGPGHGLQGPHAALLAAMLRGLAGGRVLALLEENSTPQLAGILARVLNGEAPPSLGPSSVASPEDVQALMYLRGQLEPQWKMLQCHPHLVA
Nature of the assay: Inhibition of human HDAC10 using RHKKAc peptide as substrate.

Assay [5] has as its system Mus musculus. As to the kind of experiment: In vivo inhibition of HDAC6 in 3xTg-AD transgenic mouse brain hippocampal CA1 region assessed as downregulation of scopolamine-mediated increase in Tau phosphorylation at Ser404 residue at 50 mg/kg, po administered daily for 3 months by immunohistochemical analysis. Type of assay: functional, organism-based. In short, it runs like this:
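Female 3xTg-AD mice, standard diet to 6 months of age, then 50 mg/kg orally once daily for three months; memantine 30 mg/kg in water as comparator. Brains removed and hippocampal CA1 sections immunostained for acetyl-α-tubulin and phospho-tau Ser396 and Ser404. Mean ± STD; one-way ANOVA.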

Assay [6] addresses T2, Histone deacetylase 8 (Homo sapiens, UniProt Q9BY41).
T2 sequence (Q9BY41 whole entry): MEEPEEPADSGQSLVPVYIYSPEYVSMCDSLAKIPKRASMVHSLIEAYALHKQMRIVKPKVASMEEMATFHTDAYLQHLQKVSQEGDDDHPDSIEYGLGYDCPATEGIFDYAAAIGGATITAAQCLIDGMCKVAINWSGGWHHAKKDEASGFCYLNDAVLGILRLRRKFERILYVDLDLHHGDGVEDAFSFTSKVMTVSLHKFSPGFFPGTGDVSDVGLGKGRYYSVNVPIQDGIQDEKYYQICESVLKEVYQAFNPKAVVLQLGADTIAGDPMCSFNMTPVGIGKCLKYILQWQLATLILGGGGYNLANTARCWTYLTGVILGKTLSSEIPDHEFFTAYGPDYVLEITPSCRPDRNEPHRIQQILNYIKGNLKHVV
As to the kind of experiment: Inhibition of human HDAC8 using RHKAcKAc peptide as substrate.

Assay [7] concerns the target T3, Protein deacetylase HDAC6 (Homo sapiens) (UniProt Q9UBN7).
T3 sequence (whole entry): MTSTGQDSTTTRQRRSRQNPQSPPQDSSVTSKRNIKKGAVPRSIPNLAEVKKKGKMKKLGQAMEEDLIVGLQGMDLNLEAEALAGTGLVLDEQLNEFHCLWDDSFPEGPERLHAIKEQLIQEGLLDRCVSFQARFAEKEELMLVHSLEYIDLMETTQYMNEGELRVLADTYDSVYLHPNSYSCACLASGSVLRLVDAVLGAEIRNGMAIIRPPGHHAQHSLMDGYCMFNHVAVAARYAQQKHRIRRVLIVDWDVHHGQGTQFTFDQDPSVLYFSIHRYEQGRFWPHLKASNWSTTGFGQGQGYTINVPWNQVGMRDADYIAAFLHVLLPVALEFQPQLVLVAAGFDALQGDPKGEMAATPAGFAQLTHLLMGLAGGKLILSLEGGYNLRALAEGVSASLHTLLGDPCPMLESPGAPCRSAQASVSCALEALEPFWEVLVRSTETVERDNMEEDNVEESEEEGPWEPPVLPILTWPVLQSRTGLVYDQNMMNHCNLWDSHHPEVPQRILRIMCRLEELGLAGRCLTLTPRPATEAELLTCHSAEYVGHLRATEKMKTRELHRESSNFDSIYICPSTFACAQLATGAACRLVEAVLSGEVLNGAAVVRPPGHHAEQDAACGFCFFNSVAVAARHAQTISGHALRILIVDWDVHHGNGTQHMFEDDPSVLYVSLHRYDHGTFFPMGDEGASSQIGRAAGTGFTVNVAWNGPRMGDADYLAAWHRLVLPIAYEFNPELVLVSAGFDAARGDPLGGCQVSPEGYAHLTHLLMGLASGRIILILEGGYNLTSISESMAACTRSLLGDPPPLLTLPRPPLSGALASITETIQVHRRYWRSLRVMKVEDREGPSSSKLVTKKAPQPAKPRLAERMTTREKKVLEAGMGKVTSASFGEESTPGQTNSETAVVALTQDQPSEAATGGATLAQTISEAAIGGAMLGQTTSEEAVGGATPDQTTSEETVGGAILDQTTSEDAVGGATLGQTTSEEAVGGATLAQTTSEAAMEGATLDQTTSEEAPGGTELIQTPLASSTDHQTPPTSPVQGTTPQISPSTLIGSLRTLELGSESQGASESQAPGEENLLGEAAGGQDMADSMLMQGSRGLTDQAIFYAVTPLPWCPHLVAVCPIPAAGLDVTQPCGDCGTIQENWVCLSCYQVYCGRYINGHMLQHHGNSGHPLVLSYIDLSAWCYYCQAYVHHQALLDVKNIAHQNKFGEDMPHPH
Nature of the assay: Inhibition of HDAC6 in human SH-SY5Y cells transfected with pCAX FLAG APP and pRK5-EGFP-Tau P301L plasmids assessed as increase in HSP70 protein expression at 1 uM after 24 hrs by Western blot analysis. The format is cell-based. In a few lines: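 SH-SY5Y and Neuro-2a cells cotransfected 24 h with APP695/Tau P301L plasmids, treated 24 h at 1 µM (ACY-1215 reference). 30 µg lysate immunoprecipitated overnight at 4 °C with anti-HDAC6 or anti-acetyl-lysine antibodies plus protein A/G beads, run on 8% SDS-PAGE, probed for Hsp90; Hsp70 by immunoblot. Three independent experiments.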
(In general: In western blotting, separated proteins are transferred to a membrane and probed.)

The source made the active and inactive calls. No cut-off for these calls is given here. Bounds are passed on as bounds.

Sequence of Histone deacetylase 2 (Q92769 whole entry): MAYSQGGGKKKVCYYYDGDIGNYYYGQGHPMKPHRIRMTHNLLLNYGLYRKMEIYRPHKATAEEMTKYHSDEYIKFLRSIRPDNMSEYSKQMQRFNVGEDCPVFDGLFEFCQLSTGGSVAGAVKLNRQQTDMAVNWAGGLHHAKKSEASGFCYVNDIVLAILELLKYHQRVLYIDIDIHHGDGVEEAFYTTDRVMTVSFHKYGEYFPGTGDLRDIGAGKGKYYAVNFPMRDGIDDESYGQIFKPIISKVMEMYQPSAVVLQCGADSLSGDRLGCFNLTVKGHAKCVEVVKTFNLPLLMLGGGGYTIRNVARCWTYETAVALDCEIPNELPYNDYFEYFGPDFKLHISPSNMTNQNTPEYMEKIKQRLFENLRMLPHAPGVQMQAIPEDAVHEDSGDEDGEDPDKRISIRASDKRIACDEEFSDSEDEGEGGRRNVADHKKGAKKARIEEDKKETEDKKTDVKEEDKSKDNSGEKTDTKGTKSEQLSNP

`COc1ccc(C(=O)c2ccc3c(ccn3Cc3ccc(C(=O)NO)cc3)c2)cc1`: the results for the IC50 in assay [1], in assay [4] and in assay [6] were 0.568 µM, 59.8 µM and 0.646 µM, respectively. Moreover, the Ratio IC50 was 1060 in assay [2] and 165 in assay [3]. Besides, the inhibition entry in assay [5] and in assay [7] was “Active” in each case.

With `O=C(NO)c1ccc(Cn2ccc3cc(C(=O)c4ccc(Cl)cc4)ccc32)cc1`, the IC50 in assay [1] was 2.1 µM; in assay [4] it was over 100 µM; in assay [6] it was 1.06 µM. Moreover, the values for the Ratio IC50 in assay [2] and in assay [3] were 984 and 158, respectively.

On to `O=C(NO)c1ccc(Cn2ccc3cc(C(=O)c4ccc(F)cc4)ccc32)cc1`, for which the IC50 in assay [1] was 5.11 µM; in assay [4], over 100 µM; in assay [6] it was 1.24 µM. In addition, the results for the Ratio IC50 in assay [2] and in assay [3] were 476 and 134, respectively.

What is called IC50 is the concentration that inhibits the measured activity by half. Higher therefore signals weaker potency.

The record behind these values is ChEMBL document CHEMBL4196108, “5-Aroylindoles Act as Selective Histone Deacetylase 6 Inhibitors Ameliorating Alzheimer's Disease Phenotypes” (J Med Chem, 2018).
